# “Also recorded” adds a separate entry of the source.
# What was measured:
# CCI mice = test: Cold allodynia; format: in vivo, mouse; settings: for Peak reduction of response rate to acetone stimulus: by 2-hour time point
# Procedure, shortened: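 CCI mice tested 14 days after surgery. […] Acetone-evoked cold allodynia scored before surgery, at t = 0 before dosing, and at 0.5, 1, 1.5, 2, 4 and 6 h. Expressed as % of maximal possible responses. Two-way ANOVA with Dunnett's test versus vehicle.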
# naïve mice = test: Accelerating rotarod, motor coordination in naïve mice; format: in vivo, mouse
# Procedure, shortened: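 Naïve mice trained for 3 days on an accelerating rotarod with large cylinders (3 sessions/day at 30-min intervals, 5 min acclimatisation each day), speed rising from 4 to 20 rpm over 180 s. Test compound given i.p. in 5% Solutol in PBS. Tested at t = 0 and 30, 60, 90, 120 and 180 min post-dose. Performance normalised to % baseline.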
# mice [1] = test: Grip strength test; format: in vivo, mouse; settings: 30 min post-injection
# mice [2] = test: Side effect scoring; format: in vivo, mouse
# Procedure, shortened: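 Adverse events, including sedation, recorded at each time point as mice were placed in the testing apparatus after i.p. dosing. Each scored 0–3 (none, mild, moderate, severe), and scores averaged per treatment group.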
# muscarinic receptors = test: Cerep panel off-target selectivity screen, muscarinic receptors; format: binding; settings: 1 × 10^-5 M
# adenosine receptors = test: Cerep panel off-target selectivity screen, adenosine receptors; format: binding; settings: 1 × 10^-5 M
# hGlyT2^WT = target: T1, hGlyT2^WT (Homo sapiens, UniProt Q9Y345); test: Reversibility; format: cell-based; settings: washout, hGlyT2^WT
# T1 sequence (Q9Y345 1-797): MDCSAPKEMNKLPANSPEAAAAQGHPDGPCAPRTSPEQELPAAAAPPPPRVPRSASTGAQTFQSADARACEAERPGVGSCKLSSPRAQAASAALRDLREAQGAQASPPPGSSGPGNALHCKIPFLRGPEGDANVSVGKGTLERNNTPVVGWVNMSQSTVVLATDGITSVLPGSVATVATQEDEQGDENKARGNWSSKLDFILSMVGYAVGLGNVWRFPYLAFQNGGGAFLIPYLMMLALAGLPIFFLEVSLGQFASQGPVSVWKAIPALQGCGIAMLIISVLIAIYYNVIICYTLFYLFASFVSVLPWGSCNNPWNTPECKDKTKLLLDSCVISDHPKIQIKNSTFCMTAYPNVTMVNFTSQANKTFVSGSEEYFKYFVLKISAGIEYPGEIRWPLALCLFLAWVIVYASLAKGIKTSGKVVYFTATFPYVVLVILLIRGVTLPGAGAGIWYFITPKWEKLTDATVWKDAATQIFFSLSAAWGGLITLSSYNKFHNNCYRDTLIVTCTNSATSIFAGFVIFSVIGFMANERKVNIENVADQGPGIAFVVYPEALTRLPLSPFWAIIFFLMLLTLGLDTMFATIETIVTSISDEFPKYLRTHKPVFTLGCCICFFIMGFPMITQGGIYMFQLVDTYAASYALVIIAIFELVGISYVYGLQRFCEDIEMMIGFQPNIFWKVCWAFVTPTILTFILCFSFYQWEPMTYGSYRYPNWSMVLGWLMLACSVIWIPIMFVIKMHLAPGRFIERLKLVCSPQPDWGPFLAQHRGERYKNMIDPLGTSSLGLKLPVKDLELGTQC
# Procedure, shortened: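 Xenopus oocytes injected with 20 ng hGlyT2 WT cRNA and held 3–6 days at 18 °C. Glycine currents recorded by two-electrode voltage clamp at −60 mV. Test compound applied at a single concentration (10 μM maximum), then washed out. Recovery of 30 µM glycine-evoked currents followed to 30 min, normalised to pre-inhibitor current. n ≥ 5 from at least two frogs.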
compound,measurement,setting,value
"CN(C)C1(CNC(=O)c2ccc3c(c2)CCN3C(=O)c2ccccc2)CCOCC1 [RPI-GLYT2–82, 1-benzoyl-N-((4-(dimethylamino)tetrahydro-2H-pyran-4-yl)methyl)indoline-5-carboxamide]",Peak reduction of response rate to acetone stimulus,CCI mice; 50 mg/kg i.p.,59%
same,Peak reduction of response rate to acetone stimulus,CCI mice; 100 mg/kg i.p.,62%
same,Efficacy at alleviating cold allodynia compared to gabapentin,CCI mice; 50 and 100 mg/kg,comparable efficacy to the control compound gabapentin; also recorded: equivalent efficacy
same,"Time of peak anti-allodynia effects, cold allodynia",CCI mice; 50 and 100 mg/kg,≤ 2 h
same,"Adverse neuromotor effects or muscle weakness (rotarod, grip strength, sedation)",naïve mice; 50 mg/kg analgesic dose,not associated with adverse neuromotor effects or muscle weakness
same,Rotarod performance,naïve mice; 250 mg/kg,transient reduction in rotarod performance
same,Initial reduction in baseline rotarod performance,"naïve mice; 250 mg/kg i.p., restored over the 90-minute time course",61%
same,Grip strength (muscle weakness),mice [1]; 50 mg/kg,not at 50 mg/kg
same,Grip strength (muscle weakness),"mice [1]; 250 mg/kg, recovered at 60 minutes",transient deficits in the grip-strength test; also recorded: transient muscle weakness
same,Sedation,mice [2]; 250 mg/kg (maximal dose),transient sedation
same,Time to full recovery from sedation,mice [2]; 250 mg/kg i.p.,≤ 90 min
same,Activity at muscarinic receptors,muscarinic receptors,inactive
same,Activity at adenosine receptors,adenosine receptors,inactive
same,Reversibility of inhibition (recovery of glycine-induced currents),hGlyT2^WT,recovered to pre-inhibition levels within five minutes

# From paper PMC12667952 (bioRxiv, 2025)
